Data taken from ChEMBL document CHEMBL1123243, “Studies on prodrugs. 5. Synthesis and antimicrobial activity of N-(oxoalkyl)norfloxacin derivatives” (J Med Chem, 1986).

Assays:
[1] = test system: Proteus vulgaris; test: Compound was tested for antimicrobial activity against Proteus vulgaris OX-19; format: functional
In short: (§1)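 Agar dilution on Mueller-Hinton agar with serial 2-fold dilutions; plate concentrations 0.006 to 100 µg/mL. Inoculum about 10^6 cfu/mL. Plates incubated at 37 °C for 18 h. MIC is the lowest concentration preventing visible growth.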

[2] = test system: Staphylococcus aureus; test: Compound was tested for antimicrobial activity against Staphylococcus aureus FDA207PJC-1; format: functional; design: unit: µg/mL; in short: as §1
[3] = test system: Escherichia coli; test: Compound was tested for antimicrobial activity against Escherichia coli KC-14; format: functional; in short: as §1
[4] = test system: Pseudomonas aeruginosa; test: Compound was tested for antimicrobial activity against Pseudomonas aeruginosa PAO1; format: functional; in short: as §1
[5] = test system: Serratia marcescens; test: Compound was tested for antimicrobial activity against Serratia marcescens 16; format: functional; in short: as §1
[6] = test system: Escherichia coli; test: Compound was tested for antimicrobial activity in mice infected with Escherichia coli KC-14 after peroral administration; format: functional; conditions: po
In short: (§2)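 Male ddy mice (20 ± 2 g), groups of 10, were infected ip with 0.5 mL of bacteria at 10 or 100 times the 50% lethal dose. Compound was suspended in 0.5% sodium carboxymethyl cellulose and given orally 1 h postinfection. Survival was scored after 1 week.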

[7] = test system: Mus musculus; test: Compound was tested for antimicrobial activity in mice infected with Escherichia coli KC-14, po; format: functional; in short: as §2
[8] = test system: Mus musculus; test: Serum Levels in mice, after oral administration at a dose of 100 mg/kg p.o. at 1 hr; format: functional, organism-based; design: dose 100 mg/kg
In short: (§3)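 Mice were given compound orally as a suspension in 0.5% sodium carboxymethyl cellulose at 100 mg/kg (NFLX-equivalent dose). Animals were killed by bleeding at 0.5, 1.0, 2.0 and 4.0 h. Serum norfloxacin and parent compound were measured by HPLC.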

[9] = test system: Mus musculus; test: Serum concentration in mice, after oral administration at a dose of 100 mg/kg p.o. at 5 hr; format: functional, organism-based; design: dose 100 mg/kg
[10] = test system: Klebsiella pneumoniae; test: Compound was tested for antimicrobial activity against Klebsiella pneumonia IFO3512; format: functional; in short: as §1
[11] = test system: Mus musculus; test: Serum Levels in mice, after oral administration at a dose of 100 mg/kg p.o. at 2 hr; format: functional, organism-based; design: dose 100 mg/kg; in short: as §3
[12] = test system: Mus musculus; test: (§4) Serum concentration in mice, after oral administration at a dose of 100 mg/kg p.o. at 2 hr; format: functional, organism-based; design: dose 100 mg/kg; in short: as §3
[13] = test system: Bacillus subtilis; test: Compound was tested for antimicrobial activity against Bacillus subtilis ATCC 6633; format: functional; in short: as §1
[14] = test system: Mus musculus; test: Serum concentration in mice, after oral administration at a dose of 50 mg/kg p.o. at 2 hr; format: functional, organism-based; design: dose 50 mg/kg
[15] = test system: Mus musculus; test: Serum concentration in mice, after oral administration at a dose of 100 mg/kg p.o. at 1 hr; format: functional, organism-based; design: dose 100 mg/kg; in short: as §3
[16] = test system: Mus musculus; test: Serum concentration in mice, after oral administration at a dose of 100 mg/kg p.o. at 0.5 h; format: functional, organism-based; design: dose 100 mg/kg; in short: as §3
[17] = test system: Mus musculus; test: Serum Levels in mice, after oral administration at a dose of 100 mg/kg p.o. at 5 hr; format: functional, organism-based; design: dose 100 mg/kg
[18] = test system: Mus musculus; test: Serum Levels in mice, after oral administration at a dose of 100 mg/kg p.o. at 0.5 h; format: functional, organism-based; design: dose 100 mg/kg; in short: as §3
[19] = test system: Mus musculus; test: as §4; format: functional, organism-based; design: dose 100 mg/kg; remark: listed apart in the source
In short: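 Compound was suspended in 0.5% sodium carboxymethyl cellulose and given orally to mice at 100 mg/kg, as a dose equivalent to 100 mg/kg NFLX. Mice were killed by bleeding at 0.5, 1.0, 2.0 and 4.0 h. Serum NFLX and parent compound were each measured by HPLC.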

[20] = test system: Mus musculus; test: Compound was tested for antimicrobial activity in mice infected with Pseudomonas aeruginosa E2,po; format: functional
In short: (§5)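 Male ddy mice (20 ± 2 g, groups of 10) received an intraperitoneal inoculum of 0.5 mL bacterial dilution at 10 or 100 times the 50% lethal dose. Compound was suspended in 0.5% sodium carboxymethyl cellulose and given orally 1 h postinfection.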

[21] = test system: Mus musculus; test: Compound was tested for antimicrobial activity in mice infected with Staphylococcus aureus smith. po; format: functional; in short: as §5
[22] = Lethal dose was measured in rat after iv administration; format: toxicity, organism-based; conditions: in vivo
In short: (§6)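 Each compound was suspended in 0.5% cmc and given by the stated route. Deaths were counted within 1 week, and LD50 was calculated by the method of Weil.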

[23] = Compound was evaluated for area under curve doses in […] at 100 mg/kg po; format: functional, organism-based; design: dose 100 mg/kg
[24] = test system: Mus musculus; test: Compound was tested for antimicrobial activity in mice infected with Staphylococcus aureus smith, po; format: functional; in short: as §2
[25] = Lethal dose was measured in rat after oral administration; format: toxicity, organism-based; conditions: in vivo; in short: as §6

Structure (SMILES) | Activity [1] | Activity [2] | Activity [3] | Activity [4] | Activity [5] | ED50 [6] [mg/kg] | Serum concentration [9] [µg/mL] | Activity [10] | Activity [13] | Serum concentration [15] [µg/mL] | Serum concentration [16] [µg/mL] | Serum concentration [19] [µg/mL] | further results
CCn1cc(C(=O)O)c(=O)c2cc(F)c(N3CCN(CC(C)O)CC3)cc21 (stereo not given) | 0.78 | 0.39 | 0.78 | 6.25 | 3.12 | 3.9 | 2.82 | 0.2 | 0.78 | 20.2 | 19.5 |  | ED50 [7]: 3.5 mg/kg; Serum level [8]: 27.1; Serum level [11]: 11.8 µg/mL; Serum concentration [12]: 6.93 µg/mL; Serum concentration [14]: 4.48 µg/mL; Serum level [17]: 2.21; Serum level [18]: 13.6 µg/mL
CCn1cc(C(=O)O)c(=O)c2cc(F)c(N3CCN(C(C)C(C)=O)CC3)cc21 (stereo not given) | 1.56 | 0.78 | 3.13 | 12.5 | 12.5 | 3.53 |  | 0.78 | 0.78 |  |  |  | 
CCn1cc(C(=O)O)c(=O)c2cc(F)c(N3CCN(CC(=O)C(C)(C)C)CC3)cc21 | 3.13 | 0.78 | 12.5 | 50 | <100 | 7.13 | 6.73 | 0.78 | 0.78 | 15.4 | 19.6 | 9.4 | 
CCn1cc(C(=O)O)c(=O)c2cc(F)c(N3CCNCC3)cc21 [NORFLOXACIN] | 0.2 | 0.39 | 0.39 | 0.78 | 0.78 | 4.38 |  | 0.2 | 0.39 |  |  |  | ED50 [20]: 59 mg/kg; ED50 [21]: 36.4 mg/kg; LD50 [22]: 314 mg/kg
CCn1cc(C(=O)O)c(=O)c2cc(F)c(N3CCN(C(C)(C)C(C)=O)CC3)cc21 | 1.56 | 0.78 | 3.13 | 6.25 | 6.25 | 6.06 |  | 0.39 | 0.39 |  |  |  | 
CCn1cc(C(=O)O)c(=O)c2cc(F)c(N3CCN(CC(=O)c4ccccc4)CC3)cc21 | 0.39 | 0.78 | 0.78 | 1.56 | 1.56 | > 7.5 |  | 0.78 | 0.78 |  |  |  | 
CCn1cc(C(=O)O)c(=O)c2cc(F)c(N3CCN(CCC(C)=O)CC3)cc21 | 0.2 | 0.78 | 0.78 | 0.78 | 0.78 | 2.34 | 1.18 | 0.2 | 0.39 | 3.55 | 7.06 | 2.22 | AUC [23]: 12.9
CCn1cc(C(=O)O)c(=O)c2cc(F)c(N3CCN(CC(C)=O)CC3)cc21 | 0.78 | 0.39 | 1.56 | 6.25 | 6.25 | 0.95 | 0.46 | 0.2 | 0.39 | 7.29 | 23.6 | 2.69 | ED50 [24]: 12.6 mg/kg; ED50 [20]: 18.5 mg/kg; LD50 [25]: > 4000 mg/kg; Serum concentration [14]: 8.88 µg/mL; LD50 [22]: 684 mg/kg
